Laboratory results: PMC8513424 (Laryngoscope Investigative Otolaryngology, 2021)
Read-outs that look alike come from different tables or passages of the source.

Key:
[1] = tested on: hearing of patients with NF2; test: Pilot 1 audiograms; format: in vivo, human
[2] = tested on: patients with advanced solid tumors; settings: cited from earlier work
[3] = tested on: patients with NF2 or sporadic meningioma; test: Pilot 1 safety and tolerability; format: in vivo, human
Summary of the method: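 Pilot 1 was a subset of a phase I, 3 + 3 dose-escalation study of the oral test compound in solid tumors. Dosing started at 30 mg three times weekly for 3 weeks, then 1 week off, per 28-day cycle. Adults (≥18 y, ECOG 0-1) had NF2-associated or sporadic VS/meningioma with ≥15% volumetric growth on pre-enrollment MRI. Toxicities were graded by CTCAE v4.0.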

[4] = tested on: NF2‐deficient benign meningioma Ben‐Men‐1 cells; settings: cited from earlier work
[5] = Pilot 2 intra‐tumoral AR‐42 concentration by LC‐MS/MS; format: in vivo, human
Summary of the method: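 The oral test compound was given at 40 mg three times weekly for 3 weeks before resection. Each VS was divided into peripheral capsule and center, and samples were frozen quickly. Drug was measured by LC-MS/MS against a standard curve of known concentrations, as the mean of three runs. Tumor:plasma ratio = capsule or center concentration ÷ pre-anesthesia plasma concentration.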

VS and meningioma cells = settings: cited from earlier work
human VS cells = settings: cited from earlier work
schwannoma xenografts = settings: cited from earlier work
[6] = day one, cited from earlier work
[7] = tested on: NF2‐associated or sporadic VS or meningiomas; test: Pilot 1 tumor volumetric measurement by MRI; format: in vivo, human
[8] = Patient # 2.7 (meningioma), 40 mg
[9] = Patient 1.1, 837 days on AR‐42, Left parieto‐occipital Meningioma
[10] = Patient 1.1, 837 days on AR‐42, Right neck Schwannoma
[11] = Patient 1.1, Left parieto‐occipital Meningioma
[12] = Patient 1.1, Right IAC Schwannoma
[13] = Patient 1.1, Right neck Schwannoma
[14] = Patient 1.2, 84 days on AR‐42, Right intradural C1 Meningioma
[15] = Patient 1.2, Left trigeminal Schwannoma
[16] = Patient 1.2, Right intradural C1 Meningioma
[17] = Patient 1.4, 275 days on AR‐42, Left IAC Schwannoma
[18] = Patient 1.4, 275 days on AR‐42, Left posterior fossa Meningioma
[19] = Patient 1.4, Left IAC Schwannoma
[20] = Patient 1.4, Left posterior fossa Meningioma
[21] = Patient 1.4, Let foramen magnum Meningioma
[22] = Patient 1.4, Right IAC Schwannoma
[23] = Patient 1.4, Right anterior falx Meningioma
[24] = Patient 1.5, 134 days on AR‐42, Right petroclinoid Meningioma
[25] = Patient 1.5, Right petroclinoid Meningioma
[26] = Patient 1.6, 58 days on AR‐42, Right IAC Schwannoma
[27] = Patient 1.6, Left IAC Schwannoma
[28] = Patient 1.6, Right IAC Schwannoma
[29] = Patient 1.7, Left IAC Schwannoma
[30] = Patient 1.7, Left prepontine cistern Meningioma
[31] = post‐treatment vs on AR‐42, of 11
[32] = pre‐treatment to on‐treatment, of 15

## CC(C)[C@H](C(=O)Nc1ccc(C(=O)NO)cc1)c1ccccc1 [AR‐42]
[1]; Patient 1.6, from 17 db at initiation
  Pure tone average (PTA) after treatment: 55 db
[1]; patients 1.1, 1.4 and 1.7
  Measurable hearing in the contralateral ear on AR‐42: remained stable
[2]; 30, 60 or 80 mg orally
  Dose‐limiting toxicities (DLTs): grade 3 thrombocytopenia and grade 4 psychosis
[2]; NF2 and non‐NF2 meningioma subset, RECIST, 95% CI: 1.9—not reached
  Median progression‐free survival: 9.1 months
[2]
  Most common treatment‐related adverse events: cytopenias, fatigue, and nausea
[2]; daily, three times weekly for 3 weeks of a 28‐day cycle
  Recommended phase II dose: 60 mg
[3]; Patient 1.7, 80 mg, after 10 days of treatment, or 5 doses
  Dose‐limiting toxicity: grade 4 psychiatric disorder
[3]; Pilot 1, 60 mg
  Tolerability: generally well tolerated
[3]; Pilot 1, 60‐80 mg
  Arrhythmias or QT prolongations: no reported arrhythmias or QT prolongations of any grade
[4]; read-out: IC50, Ben‐Men‐1 cells
  IC50: 1 µM
[4]; read-out: IC50 for meningiomas, previous in vitro studies
  IC50: ~1 µM
[5]; 40 mg
  Concentration in meningioma capsule: 5.3 µM
  Concentration in meningioma tumor center: 1.8 µM
  Concentrations of AR‐42 in VS: 0.23 to 0.62 µM
[5]; Patient # 2.1 (VS), 40 mg
  Concentration in tumors, Capsule: 0.6242 µM
  Concentration in tumors, Center: 0.577 µM
[5]; Patient # 2.2 (VS), 40 mg
  Concentration in tumors, Capsule: 0.4294 µM
  Concentration in tumors, Center: 0.5866 µM
[5]; Patient # 2.4 (VS), 40 mg
  Concentration in tumors, Capsule: 0.2306 µM
  Concentration in tumors, Center: 0.289 µM
[5]; Patient # 2.6 (VS), 40 mg
  Concentration in tumors, Capsule: 0.0162 µM
  Concentration in tumors, Center: 0.0071 µM
[5]; [8]
  Concentration in tumors, Capsule: 5.2966 µM
  Concentration in tumors, Center: 1.7662 µM
[5]; WHO grade I meningioma
  Meningioma (subject 2.7) AR‐42 level higher than the VS: 10 fold
[5]; all tumors, Pilot 2, 40 mg
  AR‐42 concentrations in tumors compared with plasma: higher
VS and meningioma cells
  Apoptosis: triggered apoptosis
  Cell cycle effect: induced cell‐cycle arrest at G2/M
  p‐AKT levels: decreased p‐AKT levels
Human VS cells; read-out: IC50, growth inhibition of human VS cells
  IC50: 0.5 µM
Human VS cells; read-out: IC50 for schwannomas, previous in vitro studies
  IC50: ~0.5 µM
Schwannoma xenografts
  AKT activation in schwannoma xenografts: decreased AKT activation
  Apoptosis in schwannoma xenografts: induced apoptosis
  Growth of schwannoma xenografts: inhibited the growth of schwannoma xenografts
[6]; 60 mg dose
  Mean maximal plasma concentration: 1.48 (±0.38) μM
[6]; Patient 1.7, 80 mg dose
  Maximum plasma concentration: 3.25 µM
[7]; 11 evaluable lesions
  Median on‐treatment estimated annual growth rate: 22%
  Median post‐treatment estimated annual growth rate: 10%
[7]; [9]
  % Volume growth on Rx: 54%
  On Rx response: PD (progressive disease (>20% increase in volume))
[7]; Patient 1.1, 837 days on AR‐42, Right IAC Schwannoma
  % Volume growth on Rx: −2%
[7]; [10]
  % Volume growth on Rx: 52%
  On Rx response: PD (progressive disease (>20% increase in volume))
[7]; [11]
  Change in GR Pre to On Rx (%): −128%
  Change in GR Pre to post Rx: −26%
  Est. annual growth rate On Rx (%): 23%
  Est. annual growth rate Post Rx: 125%
[7]; [12]
  Change in GR Pre to On Rx (%): −61%
  Change in GR Pre to post Rx: −10%
  Est. annual growth rate On Rx (%): −1%
  Est. annual growth rate Post Rx: 50%
[7]; [13]
  Change in GR Pre to On Rx (%): −69%
  Change in GR Pre to post Rx: −79%
  Est. annual growth rate On Rx (%): 22%
  Est. annual growth rate Post Rx: 12%
[7]; Patient 1.2, 84 days on AR‐42, Left trigeminal Schwannoma
  % Volume growth on Rx: −9%
[7]; [14]
  % Volume growth on Rx: 26%
  On Rx response: PD (progressive disease (>20% increase in volume))
[7]; [15]
  Change in GR Pre to On Rx (%): −54%
  Change in GR Pre to post Rx: −11%
  Est. annual growth rate On Rx (%): −46%
  Est. annual growth rate Post Rx: −3%
[7]; [16]
  Change in GR Pre to On Rx (%): 122%
  Change in GR Pre to post Rx: −6%
  Est. annual growth rate On Rx (%): 138%
  Est. annual growth rate Post Rx: 10%
[7]; [17]
  % Volume growth on Rx: 60%
  On Rx response: PD (progressive disease (>20% increase in volume))
[7]; [18]
  % Volume growth on Rx: −24%
  On Rx response: PR (partial response (>20% decrease in volume))
[7]; Patient 1.4, 275 days on AR‐42, Let foramen magnum Meningioma
  % Volume growth on Rx: −19%
[7]; Patient 1.4, 275 days on AR‐42, Right IAC Schwannoma
  % Volume growth on Rx: 9%
[7]; Patient 1.4, 275 days on AR‐42, Right anterior falx Meningioma
  % Volume growth on Rx: 0%
[7]; [19]
  Change in GR Pre to On Rx (%): −10%
  Change in GR Pre to post Rx: 20%
  Est. annual growth rate On Rx (%): 92%
  Est. annual growth rate Post Rx: 122%
[7]; [20]
  Change in GR Pre to On Rx (%): −170%
  Change in GR Pre to post Rx: −125%
  Est. annual growth rate On Rx (%): −37%
  Est. annual growth rate Post Rx: 8%
[7]; [21]
  Change in GR Pre to On Rx (%): −158%
  Change in GR Pre to post Rx: −138%
  Est. annual growth rate On Rx (%): −30%
  Est. annual growth rate Post Rx: −10%
[7]; [22]
  Change in GR Pre to On Rx (%): −133%
  Est. annual growth rate On Rx (%): 18%
[7]; [23]
  Change in GR Pre to On Rx (%): 0%
  Change in GR Pre to post Rx: 0%
  Est. annual growth rate On Rx (%): 0%
  Est. annual growth rate Post Rx: 0%
[7]; [24]
  % Volume growth on Rx: 104%
  On Rx response: PD (progressive disease (>20% increase in volume))
[7]; [25]
  Change in GR Pre to On Rx (%): 41%
  Change in GR Pre to post Rx: −232%
  Est. annual growth rate On Rx (%): 241%
  Est. annual growth rate Post Rx: −32%
[7]; Patient 1.6, 58 days on AR‐42, Left IAC Schwannoma
  % Volume growth on Rx: 15%
[7]; [26]
  % Volume growth on Rx: 40%
  On Rx response: PD (progressive disease (>20% increase in volume))
[7]; [27]
  Change in GR Pre to On Rx (%): 64%
  Change in GR Pre to post Rx: 32%
  Est. annual growth rate On Rx (%): 93%
  Est. annual growth rate Post Rx: 61%
[7]; [28]
  Change in GR Pre to On Rx (%): 187%
  Est. annual growth rate On Rx (%): 245%
[7]; Patient 1.7, 10 days on AR‐42, Left IAC Schwannoma
  % Volume growth on Rx: 4%
[7]; Patient 1.7, 10 days on AR‐42, Left prepontine cistern Meningioma
  % Volume growth on Rx: −9%
[7]; [29]
  Change in GR Pre to On Rx (%): 13%
  Est. annual growth rate On Rx (%): 50%
[7]; [30]
  Change in GR Pre to On Rx (%): −120%
  Est. annual growth rate On Rx (%): −113%
[7]; estimated percent annual growth rates
  Share of tumors with stable growth: 20%
[7]; of 7 meningiomas
  Meningiomas progressed on AR‐42: three
  Meningiomas stable or regressed on AR‐42: Four
[7]; of 8 VS
  VS progressed on AR‐42: three
  VS stable on AR‐42: Five
[7]; of 15 evaluable tumors
  Tumors with stable disease on AR‐42: eight
[7]; of 15 tumors
  Share of tumors with partial response: 7%
[7]; on AR‐42
  Decrease in volume of the tumor with partial response: 24%
[7]; posterior fossa meningioma of Patient 1.4
  Duration of partial response: 3 years
[7]; [31]
  Tumors that rebounded in growth rate (increased more than 20%) after termination: 4
  Tumors with growth rate decreased after termination: 3
  Tumors with growth rate not changed after termination: 4
[7]; [32]
  Tumors with increased growth rates (>20% increase): four
  Tumors with reduced growth rates (>20% decrease in growth rate): eight
  Tumors with stable growth rates (± <20% change): three
[7]; pre‐treatment to on‐treatment, P = 0.259
  Median reduction in annual growth rate: −54%
